ChEMBL document CHEMBL5696442, “Discovery of type II inhibitors of TGFβ-activated kinase 1 (TAK1) and mitogen-activated protein kinase kinase kinase kinase 2 (MAP4K2)” (J Med Chem, 2015)

Assays:
[1] = target: T1, Serine/threonine-protein kinase Nek9 (Homo sapiens) (UniProt Q8TD19); assay: Inhibition of NEK9 Lys1 labeling site harbouring TEDDSLVVWKEVDLTR in human A-375 cells at 0.05 uM by KiNativ Profiling analysis relative to control; type: cell-based
T1 sequence (whole entry): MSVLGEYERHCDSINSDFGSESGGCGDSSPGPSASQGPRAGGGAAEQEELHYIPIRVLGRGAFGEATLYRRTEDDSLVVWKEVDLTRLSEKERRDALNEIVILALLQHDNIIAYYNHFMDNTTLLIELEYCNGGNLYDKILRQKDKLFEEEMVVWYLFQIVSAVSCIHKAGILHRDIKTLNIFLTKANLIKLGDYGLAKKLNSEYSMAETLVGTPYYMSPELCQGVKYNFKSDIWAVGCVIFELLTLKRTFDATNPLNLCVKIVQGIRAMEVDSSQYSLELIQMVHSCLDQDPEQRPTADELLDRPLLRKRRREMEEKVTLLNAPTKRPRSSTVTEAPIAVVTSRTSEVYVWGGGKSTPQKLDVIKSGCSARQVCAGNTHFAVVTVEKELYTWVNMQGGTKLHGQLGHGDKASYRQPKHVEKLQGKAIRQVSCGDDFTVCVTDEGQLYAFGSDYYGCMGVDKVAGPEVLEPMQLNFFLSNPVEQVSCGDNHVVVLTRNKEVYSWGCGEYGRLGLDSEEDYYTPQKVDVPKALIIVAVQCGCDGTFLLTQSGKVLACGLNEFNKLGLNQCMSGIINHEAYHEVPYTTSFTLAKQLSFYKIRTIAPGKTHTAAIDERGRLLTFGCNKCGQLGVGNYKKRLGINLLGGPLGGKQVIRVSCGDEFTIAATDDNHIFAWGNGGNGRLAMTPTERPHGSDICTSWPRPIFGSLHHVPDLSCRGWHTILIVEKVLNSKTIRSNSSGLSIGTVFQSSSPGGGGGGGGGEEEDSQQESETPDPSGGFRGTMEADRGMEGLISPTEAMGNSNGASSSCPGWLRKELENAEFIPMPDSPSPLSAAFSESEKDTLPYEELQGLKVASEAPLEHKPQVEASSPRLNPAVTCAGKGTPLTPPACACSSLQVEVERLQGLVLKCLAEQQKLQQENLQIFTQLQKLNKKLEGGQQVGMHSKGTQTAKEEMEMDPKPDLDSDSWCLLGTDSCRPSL

[2] = target: T2, Mitogen-activated protein kinase 13 (Homo sapiens) (UniProt O15264); assay: Inhibition of p38 delta Lys2 labeling site in human A-375 cells at 0.5 uM by KiNativ Profiling analysis relative to control; type: cell-based
T2 sequence (whole entry): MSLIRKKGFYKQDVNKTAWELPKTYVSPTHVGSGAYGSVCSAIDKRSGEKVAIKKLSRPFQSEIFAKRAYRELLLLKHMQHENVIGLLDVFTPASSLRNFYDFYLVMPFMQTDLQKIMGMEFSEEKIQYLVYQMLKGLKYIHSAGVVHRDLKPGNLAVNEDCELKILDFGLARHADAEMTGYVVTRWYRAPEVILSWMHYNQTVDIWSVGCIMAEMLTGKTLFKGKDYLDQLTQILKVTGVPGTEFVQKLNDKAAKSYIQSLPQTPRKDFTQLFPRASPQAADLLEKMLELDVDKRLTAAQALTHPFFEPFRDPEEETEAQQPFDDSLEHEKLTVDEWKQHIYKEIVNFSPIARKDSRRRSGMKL

[3] = target: Cyclin-dependent kinase 10 (Homo sapiens) (UniProt Q15131); assay: Inhibition of CDK10 Lys2 labeling site in human A-375 cells at 0.05 uM by KiNativ Profiling analysis relative to control; type: cell-based
[4] = target: 3-phosphoinositide-dependent protein kinase 1 (Homo sapiens) (UniProt O15530); assay: Inhibition of PDK1 Protein Kinase Domain in human A-375 cells at 0.05 uM by KiNativ Profiling analysis relative to control
[5] = target: Tyrosine-protein kinase Lyn (Homo sapiens, UniProt P07948); assay: Inhibition of LYN Lys1 labeling site in human A-375 cells at 0.5 uM by KiNativ Profiling analysis relative to control; type: cell-based
[6] = target: Calcium/calmodulin-dependent protein kinase kinase 2 (Homo sapiens) (UniProt Q96RR4); assay: Inhibition of CaMKK2 Lys1 labeling site in human A-375 cells at 5 uM by KiNativ Profiling analysis relative to control; type: cell-based
Method in brief: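 Live A375 melanoma cells were treated with compound at 5 or 0.5 μM. The cells were then lysed, and the lysates were labeled with a lysine-reactive ATP or ADP-biotin acyl probe (KiNativ). Inhibition is the compound's protection of each kinase labeling-site peptide from probe labeling, relative to untreated control.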

[7] = target: Cyclin-dependent kinase 6 (Homo sapiens) (UniProt Q00534); assay: Inhibition of CDK6 Lys2 labeling site in human A-375 cells at 5 uM by KiNativ Profiling analysis relative to control; type: cell-based
Method in brief: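 Intact A375 melanoma cells were treated with compound at 5 or 0.5 μM, then lysed. Lysate kinases were labeled with a lysine-reactive ATP or ADP-biotin probe (KiNativ). Inhibition is read as protection of each kinase labeling site from probe labeling.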

[8] = Inhibition of KHS1 Lys2 labeling site in human A-375 cells at 0.5 uM by KiNativ Profiling analysis relative to control; settings: condition cancer
[9] = target: Ribosomal protein S6 kinase alpha-1 (Homo sapiens) (UniProt Q15418); assay: Inhibition of RSK1 domain2 Lys2 labeling site in human A-375 cells at 0.5 uM by KiNativ Profiling analysis relative to control; type: cell-based
Method in brief: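 Live A375 melanoma cells treated with compound at 5 or 0.5 μM, then lysed. Lysate kinases were labeled with a lysine-reactive ATP or ADP-biotin probe. Inhibition was read as protection of labeling sites from the probe.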

[10] = target: Protein kinase C alpha type (Homo sapiens) (UniProt P17252); assay: Inhibition of PKCa Lys2 labeling site in human A-375 cells at 0.05 uM by KiNativ Profiling analysis relative to control; type: cell-based
[11] = target: 3-phosphoinositide-dependent protein kinase 1 (Homo sapiens) (UniProt O15530); assay: Inhibition of PDK1 Protein Kinase Domain in human A-375 cells at 5 uM by KiNativ Profiling analysis relative to control

Sequence of 3-phosphoinositide-dependent protein kinase 1 (Homo sapiens) (O15530 whole entry, looked up, the tested form may be a part): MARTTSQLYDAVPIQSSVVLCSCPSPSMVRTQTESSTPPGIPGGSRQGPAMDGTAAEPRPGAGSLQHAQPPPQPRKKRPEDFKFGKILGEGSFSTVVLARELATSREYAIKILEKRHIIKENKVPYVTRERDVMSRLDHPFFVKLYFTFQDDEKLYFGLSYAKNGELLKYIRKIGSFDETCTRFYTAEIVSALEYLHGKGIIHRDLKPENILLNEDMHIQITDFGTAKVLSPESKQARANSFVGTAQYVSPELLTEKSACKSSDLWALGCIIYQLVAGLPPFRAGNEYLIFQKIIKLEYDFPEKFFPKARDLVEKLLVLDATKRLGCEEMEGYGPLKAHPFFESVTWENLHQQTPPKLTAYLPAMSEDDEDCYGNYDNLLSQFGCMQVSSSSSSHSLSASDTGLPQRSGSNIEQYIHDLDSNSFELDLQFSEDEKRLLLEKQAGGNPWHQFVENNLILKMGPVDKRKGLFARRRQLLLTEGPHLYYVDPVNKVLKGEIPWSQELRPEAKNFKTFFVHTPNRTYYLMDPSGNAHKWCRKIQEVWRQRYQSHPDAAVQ
Sequence of Cyclin-dependent kinase 6 (Homo sapiens) (Q00534 whole entry): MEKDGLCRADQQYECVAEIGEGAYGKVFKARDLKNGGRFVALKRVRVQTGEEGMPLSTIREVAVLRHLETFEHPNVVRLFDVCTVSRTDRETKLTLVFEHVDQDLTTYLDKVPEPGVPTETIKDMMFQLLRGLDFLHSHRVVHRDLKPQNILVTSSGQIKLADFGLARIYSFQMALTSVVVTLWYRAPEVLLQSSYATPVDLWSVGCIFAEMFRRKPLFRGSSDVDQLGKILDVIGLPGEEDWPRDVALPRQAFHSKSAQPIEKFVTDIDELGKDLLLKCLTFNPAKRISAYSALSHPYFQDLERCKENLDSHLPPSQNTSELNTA
Sequence of Calcium/calmodulin-dependent protein kinase kinase 2 (Homo sapiens) (Q96RR4 2-588 limits assumed): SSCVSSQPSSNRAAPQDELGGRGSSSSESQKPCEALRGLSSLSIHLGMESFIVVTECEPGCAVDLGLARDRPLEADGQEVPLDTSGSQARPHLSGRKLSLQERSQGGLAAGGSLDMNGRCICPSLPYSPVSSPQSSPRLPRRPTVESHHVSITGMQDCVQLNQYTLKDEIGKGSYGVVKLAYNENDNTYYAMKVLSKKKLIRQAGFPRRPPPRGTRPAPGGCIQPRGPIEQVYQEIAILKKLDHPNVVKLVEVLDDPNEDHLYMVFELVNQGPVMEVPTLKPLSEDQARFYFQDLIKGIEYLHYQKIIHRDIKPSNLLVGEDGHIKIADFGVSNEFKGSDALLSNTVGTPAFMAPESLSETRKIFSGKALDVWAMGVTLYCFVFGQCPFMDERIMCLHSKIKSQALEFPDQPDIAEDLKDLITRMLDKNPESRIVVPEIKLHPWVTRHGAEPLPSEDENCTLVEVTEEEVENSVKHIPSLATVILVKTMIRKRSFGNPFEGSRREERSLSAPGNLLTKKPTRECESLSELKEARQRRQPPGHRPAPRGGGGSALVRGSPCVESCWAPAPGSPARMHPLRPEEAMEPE
Sequence of Cyclin-dependent kinase 10 (Homo sapiens) (Q15131 whole entry, the tested form may be a part): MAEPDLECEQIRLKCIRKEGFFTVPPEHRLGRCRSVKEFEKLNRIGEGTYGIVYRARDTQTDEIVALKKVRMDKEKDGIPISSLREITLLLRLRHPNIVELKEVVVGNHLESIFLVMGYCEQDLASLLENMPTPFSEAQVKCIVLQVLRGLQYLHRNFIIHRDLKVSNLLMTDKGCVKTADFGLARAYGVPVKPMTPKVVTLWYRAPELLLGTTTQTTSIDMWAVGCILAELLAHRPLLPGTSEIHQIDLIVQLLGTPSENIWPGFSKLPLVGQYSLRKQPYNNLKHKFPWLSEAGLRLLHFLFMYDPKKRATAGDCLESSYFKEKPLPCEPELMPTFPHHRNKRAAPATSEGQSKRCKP
Sequence of Tyrosine-protein kinase Lyn (P07948 2-512 limits assumed): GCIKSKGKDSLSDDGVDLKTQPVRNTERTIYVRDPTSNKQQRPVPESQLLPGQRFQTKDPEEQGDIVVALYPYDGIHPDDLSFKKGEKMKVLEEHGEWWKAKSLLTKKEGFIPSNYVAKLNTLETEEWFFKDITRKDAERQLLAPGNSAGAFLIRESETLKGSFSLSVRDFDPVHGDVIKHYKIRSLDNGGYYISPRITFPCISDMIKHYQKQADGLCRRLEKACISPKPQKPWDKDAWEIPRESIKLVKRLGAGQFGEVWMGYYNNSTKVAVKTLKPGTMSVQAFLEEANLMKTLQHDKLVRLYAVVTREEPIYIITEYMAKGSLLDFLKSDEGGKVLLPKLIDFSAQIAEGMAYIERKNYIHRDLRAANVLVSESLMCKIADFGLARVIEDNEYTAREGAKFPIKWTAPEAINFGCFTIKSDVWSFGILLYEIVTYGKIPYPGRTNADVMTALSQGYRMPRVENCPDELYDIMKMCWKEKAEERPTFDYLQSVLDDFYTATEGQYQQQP
Sequence of Ribosomal protein S6 kinase alpha-1 (Homo sapiens) (Q15418 whole entry, the tested form may be a part): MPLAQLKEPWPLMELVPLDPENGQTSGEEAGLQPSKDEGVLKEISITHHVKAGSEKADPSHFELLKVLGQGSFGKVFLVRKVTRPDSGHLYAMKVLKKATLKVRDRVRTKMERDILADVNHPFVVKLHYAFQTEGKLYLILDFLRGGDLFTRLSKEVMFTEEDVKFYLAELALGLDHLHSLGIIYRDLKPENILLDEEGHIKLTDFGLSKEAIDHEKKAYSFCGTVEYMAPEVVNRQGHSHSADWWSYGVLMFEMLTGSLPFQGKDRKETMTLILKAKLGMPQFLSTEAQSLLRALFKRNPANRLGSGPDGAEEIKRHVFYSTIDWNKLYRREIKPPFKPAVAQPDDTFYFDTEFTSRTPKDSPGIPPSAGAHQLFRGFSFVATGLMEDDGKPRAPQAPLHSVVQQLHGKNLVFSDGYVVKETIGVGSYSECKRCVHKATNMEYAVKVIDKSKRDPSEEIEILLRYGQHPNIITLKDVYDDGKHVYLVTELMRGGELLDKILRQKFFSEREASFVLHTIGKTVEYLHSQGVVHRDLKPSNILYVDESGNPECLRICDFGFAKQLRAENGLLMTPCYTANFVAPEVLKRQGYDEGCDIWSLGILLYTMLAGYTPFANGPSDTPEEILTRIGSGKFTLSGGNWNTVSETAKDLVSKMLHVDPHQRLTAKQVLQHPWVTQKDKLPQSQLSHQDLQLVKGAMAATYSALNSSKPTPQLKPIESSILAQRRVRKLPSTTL

Structure (SMILES)	inhibition [1] [%]	inhibition [2] [%]	inhibition [3] [%]	inhibition [4] [%]	inhibition [5] [%]	inhibition [6] [%]	inhibition [7] [%]	inhibition at 0.5 µM [8] [%]	inhibition [9] [%]	inhibition [10] [%]	inhibition [11] [%]
CCN1CCN(Cc2ccc(NC(=O)c3ccc(C)c(Oc4ccnc5[nH]ccc45)c3)cc2C(F)(F)F)CC1	18.9	86.2	7.8	11.2	90.5	33.2	6.8	-0.3	3	45.3	9
CCN1CCN(Cc2ccc(NC(=O)c3ccc(C)c(/C=C/c4cnc5[nH]ccc5c4OC)c3)cc2C(F)(F)F)CC1	-2.6	25.2	30.7	-1.5	> 95	14.4	-2.3	36	1.6	58	15.8
